{
  "source": "paper PMC2748767",
  "about": "(Journal of medicinal chemistry, 2009)",
  "key": {"[1]": {"system": "thymidine kinase-deficient (TK-) HSV-1 KOS strain resistant to ACV (ACVr)", "assay": "Anti-TK-deficient HSV-1", "format": "cell-based", "conditions": "versus HSV-1 and HSV-2"}, "[2]": {"system": "HIV-1 X4LAI.04", "assay": "Anti-HIV-1 assay in MT-4 cell cultures", "format": "cell-based", "conditions": "HIV-1 X4LAI.04 in MT-4 cells, 3 days, 50% suppression of p24 production"}, "[3]": {"system": "CEM cells", "assay": "Cytostatic activity in CEM cells", "format": "cell-based", "conditions": "Homo sapiens, CCRF-CEM, read-out: Cytostatic activity IC50 CEM"}, "[4]": {"assay": "Hydrolysis of ProTides in crude CEM cell extracts", "format": "in vitro ADME, human", "conditions": "10 μM, 37 °C; for conversion in CEM cell extracts: within one hour of incubation", "how_it_was_run": "(§1)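 Exponentially growing CEM cells were washed twice in PBS, resuspended in PBS and sonicated. The extract was cleared by centrifugation (10 min, 15,000 rpm) and frozen at -20 °C. Test compound (10 μM) was incubated in crude extract at 37 °C for 30, 60 and 120 min. Aliquots were quenched in cold methanol and centrifuged, and supernatants went to reverse-phase C18 HPLC. Results are given as percent disappearance of intact parent.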"}, "[5]": {"assay": "Hydrolysis of ProTides in tonsil extracts", "format": "in vitro ADME, human", "conditions": "data not shown", "how_it_was_run": "as §1, with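 “Tonsil tissues” for “Exponentially growing CEM cells”, “homogenised mechanically.” for “sonicated.”, “HPLC to separate parent from hydrolysis products.” for “HPLC. Results are given as percent disappearance of intact parent.”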"}, "[6]": {"molecular_target": "carboxypeptidase Y (Saccharomyces cerevisiae, UniProt P00729)", "sequence (P00729 112-532)": "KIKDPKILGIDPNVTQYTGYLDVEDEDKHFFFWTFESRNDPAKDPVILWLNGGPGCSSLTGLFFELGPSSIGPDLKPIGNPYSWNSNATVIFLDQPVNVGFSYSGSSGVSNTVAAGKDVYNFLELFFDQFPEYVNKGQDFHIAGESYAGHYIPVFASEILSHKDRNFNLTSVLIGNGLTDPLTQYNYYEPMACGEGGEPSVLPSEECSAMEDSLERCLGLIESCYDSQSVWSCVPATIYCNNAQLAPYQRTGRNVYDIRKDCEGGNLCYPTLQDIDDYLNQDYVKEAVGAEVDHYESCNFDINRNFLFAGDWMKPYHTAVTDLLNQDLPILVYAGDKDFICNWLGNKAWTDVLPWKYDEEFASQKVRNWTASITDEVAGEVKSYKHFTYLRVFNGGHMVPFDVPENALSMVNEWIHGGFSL", "assay": "Carboxypeptidase Y-mediated cleavage monitored by 31P-NMR", "format": "in vitro ADME", "conditions": "for conversion by carboxypeptidase Y (in words): d6-acetone and trizma buffer pH 7.6, 31P-NMR; for half-life: yeast, carboxypeptidase Y (isolated enzyme), pH 7.6", "how_it_was_run": "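Test compound was dissolved in d6-acetone plus trizma buffer (pH 7.6). A 31P-NMR blank spectrum was recorded for each sample before carboxypeptidase Y was added, and conversion was then followed by 31P-NMR.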"}, "[7]": {"assay": "Stability in human serum monitored by 31P-NMR", "format": "in vitro ADME", "conditions": "after 12 h, 37 °C, DMSO/D2O"}, "[8]": {"assay": "Stability in pH 1.0 buffer monitored by 31P-NMR", "format": "physicochemical"}},
  "data": [
    {"smiles": "Nc1nc2c(ncn2COCCO)c(=O)[nH]1", "note": "[ACV (1), acyclovir]", "values": [
      {"measurement": "loss of activity against thymidine kinase-deficient HSV-1", "setting": "[1]", "value": "> 100", "unit": "fold"},
      {"measurement": "Antiviral Activity EC50 HIV-1 MT4", "setting": "[2]", "value": "inactive"}
    ]},
    {"smiles": "C[C@H](NP(=O)(OCCOCn1cnc2c(=O)[nH]c(N)nc21)Oc1cccc2ccccc12)C(=O)OCc1ccccc1", "note": "(stereo partly drawn) [Compound 2, acyclovir-[1-naphthyl(benzoxy-L-alaninyl)] phosphate]", "values": [
      {"measurement": "IC50", "setting": "[3]", "value": 17, "unit": "µM"}
    ]},
    {"smiles": "CCCOC(=O)[C@H](C)NP(=O)(OCCOCn1cnc2c(=O)[nH]c(N)nc21)Oc1cccc2ccccc12", "note": "(some centres unmarked) [Compound 3]", "values": [
      {"measurement": "IC50", "setting": "[3]", "value": 22, "unit": "µM"}
    ]},
    {"smiles": "COC(=O)[C@H](C)NP(=O)(OCCOCn1cnc2c(=O)[nH]c(N)nc21)Oc1cccc2ccccc12", "note": "(some centres unmarked) [Compound 4]", "values": [
      {"measurement": "IC50", "setting": "[3]", "value": 57, "unit": "µM"},
      {"measurement": "conversion in CEM cell extracts", "setting": "[4]", "value": 65, "unit": "%"},
      {"measurement": "hydrolysis in tonsil extracts (in words)", "setting": "[5]", "value": "efficiently hydrolyse"}
    ]},
    {"smiles": "C[C@H](NP(=O)(OCCOCn1cnc2c(=O)[nH]c(N)nc21)Oc1cccc2ccccc12)C(=O)OC(C)(C)C", "note": "(some centres unmarked) [Compound 6]", "values": [
      {"measurement": "conversion by carboxypeptidase Y (in words)", "setting": "[6]", "value": "no conversion at all"},
      {"measurement": "stability in CEM cell extracts (in words)", "setting": "[4]; after a 120 min-incubation period", "value": "entirely stable"}
    ]},
    {"smiles": "COC(=O)[C@H](C)NP(=O)(OCCOCn1cnc2c(=O)[nH]c(N)nc21)Oc1ccccc1", "note": "(some centres unmarked) [Compound 8]", "values": [
      {"measurement": "IC50", "setting": "[3]", "value": "67 ± 7.8", "unit": "µM"}
    ]},
    {"smiles": "C[C@H](NP(=O)(OCCOCn1cnc2c(=O)[nH]c(N)nc21)Oc1ccccc1)C(=O)OCc1ccccc1", "note": "(some centres unmarked) [Compound 9]", "values": [
      {"measurement": "half-life", "setting": "[6]", "value": 0.283, "unit": "h"},
      {"measurement": "conversion in CEM cell extracts", "setting": "[4]", "value": "> 95", "unit": "%"},
      {"measurement": "hydrolysis in tonsil extracts (in words)", "setting": "[5]", "value": "efficiently hydrolyse"},
      {"measurement": "compound still present in human serum", "setting": "[7]", "value": 56, "unit": "%"},
      {"measurement": "half-life", "setting": "[8]", "value": 11, "unit": "h"}
    ]},
    {"smiles": "CC(C)OC(=O)[C@H](C)NP(=O)(OCCOCn1cnc2c(=O)[nH]c(N)nc21)Oc1ccccc1", "note": "(some centres unmarked) [Compound 10]", "values": [
      {"measurement": "times slower conversion by carboxypeptidase Y than 9", "setting": "[6]; ratio of half-lives versus compound 9", "value": "ca. 150 times"},
      {"measurement": "half-life", "setting": "[6]", "value": 46, "unit": "h"}
    ]},
    {"smiles": "Nc1nc2c(ncn2COCCOP(=O)(NC(Cc2ccccc2)C(=O)OCc2ccccc2)Oc2ccccc2)c(=O)[nH]1", "note": "(centres unmarked) [Compound 15]", "values": [
      {"measurement": "IC50", "setting": "[3]", "value": 42, "unit": "µM"}
    ]},
    {"smiles": "COC(=O)[C@@H](NP(=O)(OCCOCn1cnc2c(=O)[nH]c(N)nc21)Oc1cccc2ccccc12)C(C)C", "note": "(some centres unmarked) [Compound 17]", "values": [
      {"measurement": "half-life", "setting": "[6]", "value": 72, "unit": "h"}
    ]},
    {"smiles": "COC(=O)[C@H](NP(=O)(OCCOCn1cnc2c(=O)[nH]c(N)nc21)Oc1cccc2ccccc12)C(C)C", "note": "(some centres unmarked) [Compound 19]", "values": [
      {"measurement": "conversion by carboxypeptidase Y (in words)", "setting": "[6]", "value": "not processed"}
    ]}
  ]
}
